Experiment [1] concerns MV4-11. The experiment is described as follows: Inhibition of bryostatin1-induced human MV411 cell attachment treated for 24 hrs measured after 60 hrs. The format is functional, cell-based.
The test system of experiment [2] is U-937. The experiment in a line: Antiproliferative activity against human U937 cells at 0.1 to 3000 nM after 60 hrs. The experiment is classed as functional, cell-based. In short, it runs like this:
(§1)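 U937 cells were seeded, then treated 24 h later across a concentration series. Floating and attached cells were counted separately 60 h after treatment, giving proliferation and attachment read-outs. Data are mean ± SEM of five independent experiments.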

The test system of experiment [3] is K562. The experiment in a line: Antiproliferative activity against human K562 cells after 60 hrs in presence of PMA.
The subject of experiment [4] is K562. The experiment is described as follows: Inhibition of bryostatin1-induced human K562 cell attachment treated for 24 hrs measured after 60 hrs. The experiment is classed as functional, cell-based.
Experiment [5] can be described thus: Binding affinity to PKC.
The subject of experiment [6] is MV4-11. The experiment is described as follows: Antiproliferative activity against human MV411 cells after 60 hrs in presence of PMA. The experiment is classed as functional, cell-based. The method in brief: (§2)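 K562 or MV4-11 cells were seeded, then exposed to compound 24 h later alongside 10 nM PMA. Total cell number was counted 60 h after treatment. Data are mean ± SEM of three independent experiments.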

Experiment [7] deals with T1, Ras guanyl-releasing protein 3 (Homo sapiens) (UniProt Q8IV61).
T1 sequence (whole entry): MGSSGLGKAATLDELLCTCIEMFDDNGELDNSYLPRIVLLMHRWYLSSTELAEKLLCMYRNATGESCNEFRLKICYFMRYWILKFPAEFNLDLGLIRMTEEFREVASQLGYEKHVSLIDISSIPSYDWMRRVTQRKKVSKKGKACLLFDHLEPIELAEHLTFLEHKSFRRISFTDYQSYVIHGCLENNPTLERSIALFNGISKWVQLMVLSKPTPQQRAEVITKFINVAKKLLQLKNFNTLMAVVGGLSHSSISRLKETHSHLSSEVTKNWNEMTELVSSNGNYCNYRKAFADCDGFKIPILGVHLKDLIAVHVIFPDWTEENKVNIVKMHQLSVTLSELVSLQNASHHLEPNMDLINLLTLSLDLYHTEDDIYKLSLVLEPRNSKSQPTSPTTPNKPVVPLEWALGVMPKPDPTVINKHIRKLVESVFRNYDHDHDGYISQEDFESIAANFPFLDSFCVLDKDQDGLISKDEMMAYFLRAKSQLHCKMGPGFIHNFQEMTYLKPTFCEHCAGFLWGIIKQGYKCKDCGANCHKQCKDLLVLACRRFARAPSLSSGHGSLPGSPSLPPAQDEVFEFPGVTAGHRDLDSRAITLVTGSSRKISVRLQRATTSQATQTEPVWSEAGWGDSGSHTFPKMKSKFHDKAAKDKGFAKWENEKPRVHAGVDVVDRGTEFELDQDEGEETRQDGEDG
The experiment in a line: Modulation of RASGRP3 in human K562 cells assessed as […] after 24 hrs by Western blotting analysis. The format is cell-based. The method in brief:
(§3)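 K562 cells (150,000 cells/ml) treated 24 hr after plating with a dose range for 24 hr. Total cell lysates analysed by Western blot for C1 domain-containing proteins, with actin as loading control. Representative of three independent experiments.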
A general note: In western blotting, separated proteins are transferred to a membrane and probed.

Experiment [8] has as its system K562. The experiment is described as follows: Antiproliferative activity against human K562 cells after 60 hrs in presence of PMA. The experiment is classed as functional, cell-based. The method in brief:
as §2

The test system of experiment [9] is K562. The experiment in a line: Inhibition of PMA-induced human K562 cell attachment treated for 24 hrs measured after 60 hrs. The experiment is classed as functional, cell-based.
The subject of experiment [10] is MV4-11. The experiment is described as follows: Inhibition of PMA-induced human MV411 cell attachment treated for 24 hrs measured after 60 hrs. The experiment is classed as functional, cell-based.
Experiment [11] has as its system MV4-11. The experiment in a line: Antiproliferative activity against human MV411 cells after 60 hrs in presence of PMA.
Experiment [12] concerns U-937. The experiment is described as follows: Induction of human U937 cells attachment at 0.1 to 3000 nM treated for 24 hrs measured after 60 hrs. The experiment is classed as functional, cell-based. The method in brief:
as §1

In experiment [13] the target is T2, Protein kinase C epsilon type (Homo sapiens) (UniProt Q02156).
T2 sequence (whole entry): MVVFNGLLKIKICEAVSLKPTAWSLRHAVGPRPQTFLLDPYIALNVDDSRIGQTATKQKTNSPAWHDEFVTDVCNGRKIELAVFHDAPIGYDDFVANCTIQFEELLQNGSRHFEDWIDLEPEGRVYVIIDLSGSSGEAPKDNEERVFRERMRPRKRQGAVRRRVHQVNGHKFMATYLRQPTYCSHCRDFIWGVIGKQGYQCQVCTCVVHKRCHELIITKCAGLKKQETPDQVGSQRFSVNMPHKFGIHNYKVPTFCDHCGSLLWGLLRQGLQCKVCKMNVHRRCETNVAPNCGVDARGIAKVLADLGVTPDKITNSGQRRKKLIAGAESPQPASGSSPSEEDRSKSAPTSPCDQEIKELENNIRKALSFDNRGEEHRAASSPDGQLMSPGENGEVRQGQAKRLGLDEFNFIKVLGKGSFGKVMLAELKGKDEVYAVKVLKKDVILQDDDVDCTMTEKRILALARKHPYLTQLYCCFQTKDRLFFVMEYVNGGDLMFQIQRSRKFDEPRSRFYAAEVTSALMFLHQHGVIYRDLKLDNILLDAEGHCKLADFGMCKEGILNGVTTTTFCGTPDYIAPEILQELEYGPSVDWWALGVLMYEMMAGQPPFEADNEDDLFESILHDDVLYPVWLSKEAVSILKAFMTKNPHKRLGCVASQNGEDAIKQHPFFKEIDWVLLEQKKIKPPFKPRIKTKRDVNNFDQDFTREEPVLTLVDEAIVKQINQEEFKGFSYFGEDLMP
The experiment in a line: Modulation of PKCepsilon in human K562 cells assessed as […] after 24 hrs by Western blotting analysis. The experiment is classed as cell-based. In short, it runs like this:
as §3

Experiment [14] deals with U-937. The experiment in a line: Induction of human U937 cells attachment at 0.1 to 1000 nM treated for 24 hrs measured after 60 hrs. The experiment is classed as functional, cell-based. In short, it runs like this: (§4)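 Floating and attached cells counted 60 hr after treatment, giving proliferation (total count) and attachment. Mean ± SEM of five independent experiments.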

Experiment [15] relates to U-937. The experiment in a line: Antiproliferative activity against human U937 cells at 0.1 to 1000 nM after 60 hrs. The format is functional, cell-based. The method in brief: as §4
The test system of experiment [16] is U-937. The experiment is described as follows: Inhibition of PMA-induced human U937 cell attachment treated for 24 hrs measured after 60 hrs. The experiment is classed as functional, cell-based. In short, it runs like this: as §4
For experiment [17], the target named is Protein kinase C delta type (Homo sapiens) (UniProt Q05655). The experiment is described as follows: Modulation of PKCdelta in human K562 cells assessed as protein down-regulation after 24 hrs by Western blotting analysis. The format is cell-based. In short, it runs like this: as §3
Experiment [18] concerns U-937. The experiment is described as follows: Inhibition of PMA-induced human U937 cells antiproliferation activity after 60 hrs. The experiment is classed as functional, cell-based. The method in brief:
as §4

Experiment [19] deals with Protein kinase C beta type (Homo sapiens) (UniProt P05771). The experiment in a line: Modulation of PKCbeta in human K562 cells assessed as protein down-regulation after 24 hrs by Western blotting analysis. The experiment is classed as cell-based. In short, it runs like this:
as §3

The structures appear in SMILES notation. Active and inactive are the calls of the source. No cut-off for these calls is given here.

From ChEMBL document CHEMBL2029315 (Bioorg Med Chem Lett, 2012) come the findings set out here.

Protein kinase C delta type (Homo sapiens), sequence (Q05655 whole entry, looked up): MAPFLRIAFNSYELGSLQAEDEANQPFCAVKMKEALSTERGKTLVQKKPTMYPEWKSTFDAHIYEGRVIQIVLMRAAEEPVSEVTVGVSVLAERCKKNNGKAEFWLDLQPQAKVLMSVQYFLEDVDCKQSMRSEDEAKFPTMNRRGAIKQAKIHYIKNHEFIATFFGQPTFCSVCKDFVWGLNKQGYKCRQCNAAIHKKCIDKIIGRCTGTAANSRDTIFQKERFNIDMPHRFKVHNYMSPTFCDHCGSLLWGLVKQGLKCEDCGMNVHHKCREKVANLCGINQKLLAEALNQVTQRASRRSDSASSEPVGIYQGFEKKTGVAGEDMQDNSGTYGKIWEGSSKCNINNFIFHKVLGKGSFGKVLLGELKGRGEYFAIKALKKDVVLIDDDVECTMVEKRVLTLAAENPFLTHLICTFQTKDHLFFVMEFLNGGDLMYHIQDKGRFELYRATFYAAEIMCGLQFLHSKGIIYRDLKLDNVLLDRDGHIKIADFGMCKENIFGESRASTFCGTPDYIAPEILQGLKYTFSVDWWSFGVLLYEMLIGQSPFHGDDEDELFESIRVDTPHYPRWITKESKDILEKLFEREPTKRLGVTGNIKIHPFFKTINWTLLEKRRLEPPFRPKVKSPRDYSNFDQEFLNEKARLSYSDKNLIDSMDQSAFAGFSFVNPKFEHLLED
Protein kinase C beta type (Homo sapiens), sequence (P05771 2-671 limits assumed): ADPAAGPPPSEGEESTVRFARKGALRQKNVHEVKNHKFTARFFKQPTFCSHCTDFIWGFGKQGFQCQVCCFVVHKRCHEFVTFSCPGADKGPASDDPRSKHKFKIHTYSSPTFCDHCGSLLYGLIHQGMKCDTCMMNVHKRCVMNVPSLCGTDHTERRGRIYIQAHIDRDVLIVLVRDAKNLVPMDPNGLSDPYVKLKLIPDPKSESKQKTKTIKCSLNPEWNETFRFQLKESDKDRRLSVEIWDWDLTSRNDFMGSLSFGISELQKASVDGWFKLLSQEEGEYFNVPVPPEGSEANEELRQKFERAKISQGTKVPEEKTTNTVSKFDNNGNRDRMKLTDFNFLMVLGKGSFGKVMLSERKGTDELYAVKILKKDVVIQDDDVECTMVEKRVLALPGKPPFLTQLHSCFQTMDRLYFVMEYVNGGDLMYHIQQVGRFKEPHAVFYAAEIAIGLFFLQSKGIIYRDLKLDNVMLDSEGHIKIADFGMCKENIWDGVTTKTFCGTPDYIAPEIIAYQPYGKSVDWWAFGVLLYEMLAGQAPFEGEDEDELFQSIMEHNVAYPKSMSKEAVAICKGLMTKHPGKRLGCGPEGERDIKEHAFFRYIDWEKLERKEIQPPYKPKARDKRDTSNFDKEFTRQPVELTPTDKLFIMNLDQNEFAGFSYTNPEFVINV

As usually defined, the Ki is the dissociation constant of the complex between target and ligand, obtained from inhibition or displacement. `C=C1C[C@H]2C[C@@H]3O[C@@H](CC(=C)C3(C)C)C[C@@H](O)CC(=O)O[C@@H]([C@@H](C)O)C[C@@H]3C/C(=C\C(=O)OC)[C@H](OC(=O)/C=C/C=C/CCC)[C@@](O)(O3)C(C)(C)/C=C/[C@@H](C1)O2`: the inhibition entry in experiment [1] and in experiment [4] was “Active” in each case. Moreover, the outcome in experiment [2], in experiment [7], in experiment [12] and in experiment [13] was Active. Moreover, the Activity entry in [3], in [6], in [8] and in experiment [11] was “Dose-dependent effect” throughout. Also, in [5], affinity was put at a Ki of 1.08 nM. Besides, the inhibition entry in experiment [9] and in experiment [10] was “inactive” each time.

In the case of `CCCCCCCCCCCCCC(=O)O[C@@H]1[C@@H](C)[C@@]2(O)[C@@H](C=C(CO)C[C@]3(O)C(=O)C(C)=C[C@@H]23)[C@@H]2C(C)(C)[C@]12OC(C)=O`, the outcome in [14], in experiment [7], in [15] and in experiment [13] was Active.

Regarding `CCC/C=C/C=C/C(=O)O[C@H]1/C(=C/C(=O)OC)C[C@H]2C[C@H]([C@@H](C)O)OC(=O)C[C@H](O)C[C@@H]3C[C@H](OC(C)=O)C(C)(C)[C@](O)(C[C@@H]4C/C(=C/C(=O)OC)C[C@H](/C=C/C(C)(C)[C@]1(O)O2)O4)O3`, the inhibition result in [16] and in experiment [18] was “Dose-dependent effect” each time. For the same compound, the result in experiment [17] and in [19] was Active. Also, the result in [7] and in experiment [13] was inactive.
